m5-HT2A agonist: mouse Htr2a agonists via beta-arrestin recruitment, primary screen, cell-based, luminescence; activation, % at 7.6 µM; 360,000 tested, 0.66% active; CHO-K1 mHTR2A beta-arrestin complementation; percent of 30 µM serotonin response; AID 624169, 2012; 5-hydroxytryptamine receptor 2A (Mus musculus), P35363;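 active means activation above a run cutoff, the mean activation of all tested compounds plus 3 SD, cut at about 14% in these data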;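 further: 0% = plate median of compound wells and 100% = 30 µM serotonin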
TAAR1 agonist: human TAAR1 agonists, primary screen, Fluo-8 calcium fluorescence, CHO RD-HGA16 cells; vehicle wells 0%, saturating PEA agonist 100%; Trace amine-associated receptor 1 (Homo sapiens), Q96RJ0; 360,000 tested, 0.99% active; activation, % at 3 µM;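 active means activation above the mean activation of all test compounds in the run plus 3 SD, cut at about 38% in these data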
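Assay system – CHO-derived RD-HGA16 cells with stable Gα16 and human TAAR1 · Compound dosing – one-point dosing at 3 µM (nominal) · Incubation – 17-24 h seeding, 75 min 37 °C dye, 30 min RT · Measured by – kinetic Fluo-8 calcium fluorescence · Control set – DMSO vehicle as 0%, PEA at EC100 as 100% · Repeats – single well for each compound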
M1 ag: human M1 muscarinic receptor agonists, primary screen, Fluo-8 calcium fluorescence, CHO-K1 cells, HTS. Muscarinic acetylcholine receptor M1 (Homo sapiens), P11229. CHO-K1 hM1, agonist mode; 0% DMSO, 100% acetylcholine EC100. activation, % at 3 µM. 360,000 tested, 0.33% active. AID 588814, 2011;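 active means activation above the run's mean compound activation plus 3 SD, cut at about 16% in these data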;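 further: peak over basal fluorescence ratio within a 140 s kinetic read after compound addition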
M1 antag: human M1 muscarinic receptor antagonists, primary screen, CHO-K1 cells, Fluo-8 calcium fluorescence, 1536-well. Muscarinic acetylcholine receptor M1 (Homo sapiens), P11229. CHO-K1 hM1, ACh EC80 antagonist. inhibition, % at 3 µM. 360,000 tested, 1.3% active. AID 588852, 2011;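 active means percent inhibition above its own plate's cutoff, namely the mean of that plate's compound wells plus 3 SD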;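 further: peak over basal fluorescence ratio during 140 s after agonist addition; 0% = ACh EC80 plus DMSO and 100% = DMSO alone without agonist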
M1 PAM: human M1 muscarinic receptor positive allosteric modulators, primary screen, CHO-K1 cells, Fluo-8 calcium fluorescence, 1536-well; Muscarinic acetylcholine receptor M1 (Homo sapiens), P11229; CHO-K1 hM1, ACh EC20; 0% = ACh EC20, 100% = maximal ACh; activation, % at 3 µM; 360,000 tested, 0.088% active; AID 588819, 2011; in the data active means activation above about 19%, passing the limit was not always enough
TAAR1 antag: human TAAR1 antagonists, primary screen, Fluo-8 calcium fluorescence, CHO RD-HGA16 cells; inhibition, % at 3 µM; 360,000 tested, 1.5% active; Trace amine-associated receptor 1 (Homo sapiens), Q96RJ0; antagonist; AID 624466, 2012;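 active means inhibition above a per-plate cutoff, the mean inhibition of test compounds on that plate plus 3 SD, cut at about 49% in these data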;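 further: 0% = DMSO plus EC80 beta-PEA response and 100% = DMSO alone without agonist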
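System: RD-HGA16 CHO cells with stable hTAAR1 and Gα16 | Probe or stimulus: EC80 β-phenethylamine stimulus | Dosing: 3 µM, single point | Times: Dye loading 75 min at 37 °C, then 30 min room temperature | Measured by: Fluo-8 calcium-sensitive fluorescence | Read-out basis: % inhibition of agonist calcium response | Replicates: n of 1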
OPRM1 ag: OPRM1 agonists via beta-arrestin recruitment, confirmation, counter-screen for mouse HTR2A agonist project, cell-based, luminescence, single concentration | shares compounds with m5-HT2A agonist | U2OS OPRM1 beta-arrestin PathHunter; DMSO 0%, DAMGO 9.3 µM 100% | activation, % at 9.3 µM | 2,300 tested, 5.3% active | AID 624380, 2012;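 active means mean activation above the mean of DMSO-only wells plus 3 SD, cut at about 0.5% in these data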
Target sequence (P35372 whole entry, looked up): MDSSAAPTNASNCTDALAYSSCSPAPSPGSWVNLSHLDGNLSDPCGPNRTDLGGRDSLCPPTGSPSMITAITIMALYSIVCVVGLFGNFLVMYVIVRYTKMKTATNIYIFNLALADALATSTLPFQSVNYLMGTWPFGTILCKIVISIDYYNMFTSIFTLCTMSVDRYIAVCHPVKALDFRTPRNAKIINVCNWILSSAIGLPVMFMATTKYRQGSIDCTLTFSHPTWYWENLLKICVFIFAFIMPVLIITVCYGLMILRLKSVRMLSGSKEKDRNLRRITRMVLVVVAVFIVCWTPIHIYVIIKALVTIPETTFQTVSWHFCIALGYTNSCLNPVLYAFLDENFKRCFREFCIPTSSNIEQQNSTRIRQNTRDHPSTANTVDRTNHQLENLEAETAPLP
HTR2A ag conf: mouse HTR2A agonists, beta-arrestin recruitment, confirmation, cell-based, luminescence, CHO-K1 PathHunter, triplicate; shares compounds with m5-HT2A agonist; DMSO 0%, 30 µM serotonin 100%; activation, % at 7.6 µM; 2,300 tested, 19% active; AID 624381, 2012;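 active means mean activation across triplicates above the hit threshold derived in the original primary screen, cut at about 15% in these data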
* marks the source's active call; other numbers are inactive results; x = not tested or not shown. Rows were chosen to be rich in hits. Some 3.9% of all compounds tested hit in one or more screens of this group.

SMILES | m5-HT2A agonist | TAAR1 agonist | M1 ag | M1 antag | M1 PAM | TAAR1 antag | OPRM1 ag | HTR2A ag conf
Fc1ccc2nc3[nH]c4ccccc4c3nc2c1 | 22* | 7 | -2 | -14 | 12 | -10 | 0 | -1
COc1ccc(S(=O)(=O)NC(C)C)cc1C(=O)N1CCOCC1 | -1 | 1 | -4 | 1 | 6 | -24 | x | x
CCc1nc2c(OCc3ccc(Cl)cc3)cccn2c1N(C)C(=O)c1ccc2c(c1)OCO2 | -3 | 3 | -4 | 0 | 7 | 1 | x | x
CC(C)(C)S(=O)N1Cc2cc(C(=O)O)nc(-c3cccc(-c4cc5ccccc5o4)c3)c2[C@H]1CCO (stereo partly specified) | 3 | 1 | -2 | -9 | -6 | -8 | x | x
COC(=O)[C@@]1(C)[C@H]2C(=O)N(C)C(=O)[C@H]2[C@H]2CN=C(SCc3ccccc3)N21 | 17* | 6 | -2 | -3 | 1 | -10 | -1 | -4
CN1OC[C@@H]2CN3C(=Nc4cc(C(F)(F)F)cc(C(F)(F)F)c4)Sc4ccccc4[C@@H]3C[C@@H]21 | x | 19 | x | x | x | -22 | x | x
Cc1ccc(S(=O)(=O)Nc2cccc(C(=O)N3CCCC3)c2)cc1F | -5 | 4 | -1 | -11 | 5 | 1 | x | x
Cc1ccc(NC(=S)N2CCN(c3ncccn3)CC2)c(C)c1 | 9 | 2 | -1 | 21 | -7 | -11 | x | x
CC1(C(=O)NCc2cccc3ccccc23)CCN1Cc1ccc2ccccc2c1 (stereo unspecified) | -7 | 0 | -8 | 18 | -17 | 16 | x | x
COc1cc(C(C)=O)ccc1OCC(O)CN1CCN(c2ccccn2)CC1 (stereo unspecified) | 23* | 1 | -7 | -14 | 10 | 1 | 0 | 86*
CCCc1c(-c2ccc(F)cc2)ncn1CCc1ccccc1OC | 17* | 16 | x | x | x | 40 | 0.8* | -9
Cc1ccc(/C=N/Nc2ccc(C(=O)O)cc2)s1 | 4 | 4 | 0 | -2 | 7 | -27 | x | x
CC(C)(C)NC(=O)N1CCN(c2nc(-c3ccccc3)ns2)CC1 | 16* | 3 | 2 | 5 | -1 | -19 | 0 | -2
O=C(O)C1CSC(c2ccc3c(c2)OCO3)N1 (stereo unspecified) | 16* | 0 | -4 | 3 | 7 | -12 | -1 | -5
CCCCc1nc(SCC(=O)N2CCCC2)c2c(=O)n(C)c(=O)n(C)c2n1 | -6 | 1 | -5 | -10 | 8 | -4 | x | x
O=C(c1ccc(-c2ccc([N+](=O)[O-])cc2)o1)N1CCCCCCC1 | 15* | -1 | 2 | -15 | 25 | 9 | -1 | -6
O=P(c1ccccc1)(c1ccccc1)C(O)c1cccs1 (stereo unspecified) | -2 | 4 | -5 | -16 | 9 | -19 | x | x
O=C(CSc1n[nH]c(=O)n1C1CC1)NCc1ccccc1 | 15* | 2 | -2 | -9 | 3 | -4 | -1 | -3
Cc1nc(NCCc2ccc(S(N)(=O)=O)cc2)c2c(C)c(C)sc2n1 | 16* | 8 | 4 | -1 | -9 | 21 | -1 | -3
Cc1cc(C)c(NC(=O)CNC(=O)COC(=O)C2=COCCO2)c(C)c1 | -3 | 0 | -2 | -10 | 10 | 0 | x | x
COC(=O)[C@]12C[C@H](CC(=O)NCc3cccs3)C(=O)N(Cc3ccc4c(c3)OCO4)C1=C[C@H](C(C)(C)C)O[C@@H]2C | x | 1 | x | x | x | -41 | x | x
